For assay [1], the target named is Kappa-type opioid receptor (Rattus norvegicus) (UniProt P34975). As to the kind of experiment: Activity at rat kappa opioid receptor expressed in CHO cells assessed as inhibition of adenylyl cyclase activity at 10 uM relative to Dyn A-(1-13)NH2. It counts as functional, cell-based. In short, it runs like this: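 CHO cells stably expressing cloned rat KOR. Adenylyl cyclase inhibition was measured with each peptide at 10 μM. Efficacy is expressed relative to the maximal inhibition by the reference agonist Dyn A-(1-13)NH2 (100 nM). Values are mean ± SEM of at least three independent experiments.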

Assay [2] addresses Kappa-type opioid receptor (Rattus norvegicus, UniProt P34975). The experiment in a line: Displacement of [3H]diprenorphine from rat kappa opioid receptor expressed in CHO cells. It counts as cell-based. The essentials: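 Radioligand competition binding on membranes of CHO cells stably expressing cloned rat KOR, rat MOR or mouse DOR. […] Ki values are mean ± SEM of at least three independent experiments.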

For another assay, the target named is Mu-type opioid receptor (Rattus norvegicus, UniProt P33535). As to the kind of experiment: Displacement of [3H]DAMGO from rat mu opioid receptor expressed in CHO cells. It counts as cell-based. In short, it runs like this:
(§1)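 Radioligand competition binding on membranes of CHO cells stably expressing cloned rat KOR, rat MOR or mouse DOR. Ki values are mean ± SEM of at least three independent experiments.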
(In a radioligand displacement assay an active substance lowers the binding of a labelled ligand.)

For assay [3], the target named is Delta-type opioid receptor (Mus musculus, UniProt P32300). The experiment in a line: Displacement of [3H]DPDPE from mouse delta opioid receptor expressed in CHO cells. It counts as cell-based. In short, it runs like this: as §1
The next assay is filed under the species Rattus norvegicus. As to the kind of experiment: Selectivity ratio of Ki for rat kappa opioid receptor to Ki for rat mu opioid receptor.
Assay [4] in a line: Selectivity ratio of Ki for rat kappa opioid receptor to Ki for mouse delta opioid receptor.

pKi: −log10 of the molar value.

Sequence of Kappa-type opioid receptor (Rattus norvegicus) (P34975 whole entry): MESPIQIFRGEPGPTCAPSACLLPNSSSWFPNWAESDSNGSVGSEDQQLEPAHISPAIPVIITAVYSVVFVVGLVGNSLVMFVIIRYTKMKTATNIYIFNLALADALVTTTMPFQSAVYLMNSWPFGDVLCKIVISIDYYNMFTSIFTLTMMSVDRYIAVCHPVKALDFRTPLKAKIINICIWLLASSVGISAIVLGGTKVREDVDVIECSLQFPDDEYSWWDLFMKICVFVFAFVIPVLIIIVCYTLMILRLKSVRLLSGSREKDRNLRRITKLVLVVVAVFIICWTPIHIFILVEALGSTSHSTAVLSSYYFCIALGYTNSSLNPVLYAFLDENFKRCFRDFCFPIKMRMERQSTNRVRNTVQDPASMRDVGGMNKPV
Sequence of Kappa-type opioid receptor (P34975 whole entry): as above
Sequence of Mu-type opioid receptor (P33535 whole entry): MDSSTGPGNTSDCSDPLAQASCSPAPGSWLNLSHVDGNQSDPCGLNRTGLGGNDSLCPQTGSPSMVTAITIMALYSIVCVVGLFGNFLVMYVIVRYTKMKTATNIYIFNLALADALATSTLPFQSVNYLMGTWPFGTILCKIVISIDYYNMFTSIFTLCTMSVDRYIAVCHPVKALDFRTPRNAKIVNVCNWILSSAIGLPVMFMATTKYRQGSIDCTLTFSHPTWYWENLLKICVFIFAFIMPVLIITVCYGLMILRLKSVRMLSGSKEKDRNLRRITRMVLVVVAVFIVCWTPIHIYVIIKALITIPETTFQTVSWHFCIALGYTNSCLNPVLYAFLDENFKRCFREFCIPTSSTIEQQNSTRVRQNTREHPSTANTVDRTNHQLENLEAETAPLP
Sequence of Delta-type opioid receptor (P32300 whole entry): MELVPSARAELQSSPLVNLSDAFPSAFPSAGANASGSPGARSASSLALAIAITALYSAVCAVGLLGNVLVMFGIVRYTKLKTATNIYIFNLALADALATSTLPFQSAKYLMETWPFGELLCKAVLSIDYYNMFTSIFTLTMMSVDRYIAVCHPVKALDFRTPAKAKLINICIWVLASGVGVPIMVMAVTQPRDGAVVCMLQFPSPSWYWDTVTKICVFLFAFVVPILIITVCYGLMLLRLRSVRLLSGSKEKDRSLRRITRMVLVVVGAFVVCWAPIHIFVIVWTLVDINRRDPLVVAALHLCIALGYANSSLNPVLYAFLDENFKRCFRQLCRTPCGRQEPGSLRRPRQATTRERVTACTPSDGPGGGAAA

In the case of `CC[C@H](C)[C@H](NC(=O)[C@H](CCCNC(=N)N)N(C)C(=O)[C@H](CCCNC(=N)N)NC(=O)[C@H](CC(C)C)NC(=O)[C@H](Cc1ccccc1)NC(=O)CNC(=O)CNC(=O)[C@H](Cc1ccc(O)cc1)NCc1ccccc1)C(=O)N[C@@H](CCCNC(=N)N)C(=O)N1CCC[C@@H]1C(=O)N[C@@H](CCCCN)C(N)=O`, the inhibition (in general, the change of the read-out against control, counted positive when it falls) in assay [1] is 70%.
On the same count and under the same terms, as for `CC[C@H](C)[C@H](NC(=O)[C@H](CCCNC(=N)N)N(C)C(=O)[C@H](CCCNC(=N)N)NC(=O)[C@H](CC(C)C)NC(=O)[C@H](Cc1ccccc1)NC(=O)CNC(=O)CNC(=O)[C@H](Cc1ccc(O)cc1)NCc1ccccc1)C(=O)N[C@@H](CCCNC(=N)N)C(=O)N1CCC[C@H]1C(=O)N[C@@H](CCCCN)C(N)=O`, the figure is 70%.
As for `CC(=O)NC[C@H](NC(=O)[C@H](CCCNC(=N)N)NC(=O)[C@H](CCCNC(=N)N)NC(=O)[C@@H](CC(N)=O)NC(=O)[C@H](Cc1ccccc1)NC(=O)CNC(=O)CNC(=O)[C@H](Cc1ccc(O)cc1)NCc1ccccc1)C(=O)N[C@@H](CCCNC(=N)N)C(=O)N1CCC[C@H]1C(=O)N[C@@H](CCCCN)C(N)=O`, the pKi (commonly the negative decadic logarithm of the Ki, by convention in mol/L) was 7.17 in assay [2], 5.78 on Mu-type opioid receptor and less than 5.00 in assay [3]. Further, the Ratio Ki stood at 25 in the assay listed under Rattus norvegicus and 149 in assay [4].
Turning to `CC(C)C[C@H](NC(=O)[C@H](Cc1ccccc1)NC(=O)CNC(=O)CNC(=O)[C@H](Cc1ccc(O)cc1)NCc1ccccc1)C(=O)N[C@@H](CCCNC(=N)N)C(=O)N[C@@H](CCCNC(=N)N)C(=O)N[C@H](C)C(=O)N[C@@H](CCCNC(=N)N)C(=O)N1CCC[C@@H]1C(=O)N[C@@H](CCCCN)C(N)=O`, the inhibition in assay [1] came out at 70%. Moreover, the Ratio Ki was 15 in the assay listed under Rattus norvegicus and 109 in assay [4].
For `CC(C)C[C@H](NC(=O)[C@H](Cc1ccccc1)NC(=O)CNC(=O)CNC(=O)[C@H](Cc1ccc(O)cc1)NCc1ccccc1)C(=O)N[C@@H](CCCNC(=N)N)C(=O)N(C)[C@@H](CCCNC(=N)N)C(=O)N[C@H](C)C(=O)N[C@@H](CCCNC(=N)N)C(=O)N1CCC[C@H]1C(=O)N[C@@H](CCCCN)C(N)=O`, the inhibition in assay [1] turned out to be 70%. The Ratio Ki in the assay listed under Rattus norvegicus was determined as 14; in assay [4] it was 147.
On the same counts, the results for `CC(C)C[C@H](NC(=O)[C@H](Cc1ccccc1)NC(=O)CNC(=O)CNC(=O)[C@H](Cc1ccc(O)cc1)NCc1ccccc1)C(=O)N[C@@H](CCCNC(=N)N)C(=O)N[C@@H](CCCNC(=N)N)C(=O)N[C@H](C)C(=O)N[C@@H](CCCNC(=N)N)C(=O)N1CCC[C@H]1C(=O)N[C@@H](CCCCN)C(N)=O` are 70%, 11 and 80.
Take `CC(C)C[C@H](NC(=O)[C@H](Cc1ccccc1)NC(=O)CNC(=O)CNC(=O)[C@H](Cc1ccc(O)cc1)NCc1ccccc1)C(=O)N[C@@H](CCCNC(=N)N)C(=O)N(C)[C@@H](CCCNC(=N)N)C(=O)N[C@H](C)C(=O)N[C@@H](CCCNC(=N)N)C(=O)N1CCC[C@@H]1C(=O)N[C@@H](CCCCN)C(N)=O`: the inhibition in assay [1] was 70%. Also, the Ratio Ki came out at 16 in the assay listed under Rattus norvegicus and 151 in assay [4].

For the origin of these results see ChEMBL document CHEMBL1154596, “The effects of C-terminal modifications on the opioid activity of [N-benzylTyr(1)]dynorphin A-(1-11) analogues” (J Med Chem, 2009).
